Measurements published in ChEMBL document CHEMBL3351593, “Potent nonimmunosuppressive cyclophilin inhibitors with improved pharmaceutical properties and decreased transporter inhibition” (J Med Chem, 2014).
Values after ≈ are worked out from the molar mass of the structure shown.

Tests used:
[1] = biological target: Peptidyl-prolyl cis-trans isomerase F, mitochondrial (Homo sapiens, UniProt P30405); experiment: Binding affinity to human cyclophilin F by surface plasmon resonance method
In short: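 Surface plasmon resonance with biotinylated cyclophilin protein, single-cycle kinetics. Running buffer 10 mM HEPES pH 7.4, 150 mM NaCl, 0.05% P20, 3% DMSO, with inhibitor present. Compound injected at several concentrations, 1 min contact each at 50 μL/min, then 10 min final dissociation. kon, koff and KD obtained from a 1:1 binding model fit.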

[2] = AUC in dog blood at 1 mg/kg, po after 72 hrs; type: ADME, organism-based, Canis lupus familiaris; parameters: time < 72 hr, dose 1 mg/kg, route oral; settings: whole blood
In short: (§1)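 Oral dosing as a solution in MEPC: rat 25 mg/kg, dog 1 mg/kg. Blood and plasma collected separately over 0−72 h and AUC computed for each matrix.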

[3] = AUC in dog plasma at 1 mg/kg, po after 72 hrs; type: ADME, organism-based, Canis lupus familiaris; parameters: time < 72 hr, dose 1 mg/kg, route oral; in short: as §1
[4] = biological target: Cytochrome P450 3A4 (Homo sapiens, UniProt P08684); experiment: Inhibition of CYP3A4 (unknown origin); type: ADME
[5] = biological target: Peptidyl-prolyl cis-trans isomerase B (Homo sapiens, UniProt P23284); experiment: Binding affinity to human cyclophilin B by surface plasmon resonance method
In short: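 Biotinylated cyclophilin proteins examined by single-cycle kinetics SPR. Running buffer 10 mM HEPES pH 7.4, 150 mM NaCl, 0.05% P20, 3% DMSO, with inhibitor. Each concentration injected for 1 min at 50 μL/min, then 10 min dissociation. kon, koff and KD obtained from a 1:1 binding fit.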

[6] = biological target: Cytochrome P450 2C19 (Homo sapiens, UniProt P33261); experiment: Inhibition of […] (unknown origin); type: ADME
[7] = biological target: T1, Solute carrier organic anion transporter family member 1B1 (Homo sapiens, UniProt Q9Y6L6); experiment: Inhibition of OATP1B1 (unknown origin) expressed in CHO cells using 8-fluorescein-cAMP substrate by fluorescent photometry; type: ADME, cell-based
T1 sequence (Q9Y6L6 whole entry): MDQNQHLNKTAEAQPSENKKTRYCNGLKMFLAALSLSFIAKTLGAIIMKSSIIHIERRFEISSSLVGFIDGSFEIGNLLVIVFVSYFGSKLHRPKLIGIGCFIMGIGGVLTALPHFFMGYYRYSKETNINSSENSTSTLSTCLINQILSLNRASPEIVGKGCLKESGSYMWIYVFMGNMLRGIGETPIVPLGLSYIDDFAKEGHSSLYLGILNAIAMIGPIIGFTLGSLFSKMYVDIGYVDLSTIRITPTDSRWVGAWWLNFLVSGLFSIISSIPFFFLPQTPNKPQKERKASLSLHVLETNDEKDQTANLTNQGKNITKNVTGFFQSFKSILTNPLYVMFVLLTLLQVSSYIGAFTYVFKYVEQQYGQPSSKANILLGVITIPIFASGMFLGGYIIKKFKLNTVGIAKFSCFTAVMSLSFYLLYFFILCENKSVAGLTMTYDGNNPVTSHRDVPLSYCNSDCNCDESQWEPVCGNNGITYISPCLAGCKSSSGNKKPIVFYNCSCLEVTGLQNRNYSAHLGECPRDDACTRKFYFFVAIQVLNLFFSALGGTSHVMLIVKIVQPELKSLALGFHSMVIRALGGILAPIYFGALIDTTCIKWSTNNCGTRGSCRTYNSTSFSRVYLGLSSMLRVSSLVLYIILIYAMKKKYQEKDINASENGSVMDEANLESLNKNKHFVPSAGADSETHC
In short: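 CHO-OATP1B1 cells and vector control cells cultured 2 days, then washed and equilibrated 15 min in HBSS + 10 mM HEPES. Exposed 10 min to 2.5 μM 8-fluorescein-cAMP with inhibitor at 0−30 μM (up to 1% DMSO). Cells washed and lysed, uptake measured by fluorescence, and IC50 taken from the concentration-response curve.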

[8] = biological target: Peptidyl-prolyl cis-trans isomerase A (Homo sapiens, UniProt P62937); experiment: Binding affinity to human cyclophilin A by surface plasmon resonance method
[9] = Kinetic solubility of the compound in pH 7.0 water; type: physicochemical; settings: read-out: Kinetic_solubility
[10] = biological target: T2, Cytochrome P450 2C8 (Homo sapiens, UniProt P10632); experiment: Inhibition of CYP2C8 (unknown origin); type: ADME
T2 sequence (P10632 whole entry): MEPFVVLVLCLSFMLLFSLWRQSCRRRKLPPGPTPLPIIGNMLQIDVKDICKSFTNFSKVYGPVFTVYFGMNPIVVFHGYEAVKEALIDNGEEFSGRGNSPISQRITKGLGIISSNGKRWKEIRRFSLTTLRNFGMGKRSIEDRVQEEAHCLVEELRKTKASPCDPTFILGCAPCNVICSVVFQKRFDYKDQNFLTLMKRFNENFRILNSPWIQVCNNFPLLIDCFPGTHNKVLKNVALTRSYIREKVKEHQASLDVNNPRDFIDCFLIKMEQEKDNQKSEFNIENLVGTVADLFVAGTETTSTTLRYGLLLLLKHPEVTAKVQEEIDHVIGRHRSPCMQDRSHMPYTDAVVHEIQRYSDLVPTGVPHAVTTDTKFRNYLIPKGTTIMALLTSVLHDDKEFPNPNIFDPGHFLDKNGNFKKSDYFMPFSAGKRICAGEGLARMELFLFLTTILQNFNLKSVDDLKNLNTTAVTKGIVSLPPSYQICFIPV

[11] = system: PBMC; experiment: Cytotoxicity against PHA-stimulated human PBMC by 5-bromo-2'-deoxyuridine incorporation assay; type: cell-based
In short: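 Fresh PBMCs from two human donors in X-VIVO 15 medium, stimulated with PHA. Seven concentrations taken from a half-log series. Incubated 60 h at 37 °C, 5% CO2, with BrdU added for the final 12 h. Incorporation read by anti-BrdU ELISA at 450 nm. Percent inhibition against PHA-stimulated untreated cells after background subtraction, four-parameter fit giving IC50.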

[12] = biological target: Cytochrome P450 2D6 (Homo sapiens, UniProt P10635); experiment: Inhibition of CYP2D6 (unknown origin); type: ADME
[13] = system: Hepatitis C virus; experiment: Antiviral activity against HCV subtype 1b in human Huh7.5 cells expressing subgenomic HCV replicons and coexpressing luciferase reporter gene; type: functional, cell-based, Hepacivirus hominis; settings: genotype 1b, Huh-7
In short: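 Stable Huh7.5 lines carrying genotype 1a or 1b subgenomic replicons with luciferase reporter, made by RNA electroporation and G418 selection. Assay run in phenol red-free DMEM without G418, sixteen half-log compound dilutions, in triplicate. Luciferase signal read after 72 h relative to DMSO controls, giving EC50.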

[14] = Lipophilicity, log D of the compound; type: physicochemical; settings: octanol/water
[15] = system: Hepatitis C virus; experiment: Antiviral activity against HCV subtype 1b in human Huh7.5 cells expressing subgenomic HCV replicons and coexpressing luciferase reporter gene in presence of 40% human serum; type: functional, cell-based, Hepacivirus hominis; settings: genotype 1b, Huh-7
In short: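 Genotype 1b luciferase replicon in Huh7.5 cells with 40% human serum added to the assay medium, in phenol red-free DMEM without G418. Sixteen half-log dilutions in triplicate. Luciferase read after 72 h relative to DMSO-treated cells, giving EC50.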

Sequence of Peptidyl-prolyl cis-trans isomerase F, mitochondrial (P30405 whole entry): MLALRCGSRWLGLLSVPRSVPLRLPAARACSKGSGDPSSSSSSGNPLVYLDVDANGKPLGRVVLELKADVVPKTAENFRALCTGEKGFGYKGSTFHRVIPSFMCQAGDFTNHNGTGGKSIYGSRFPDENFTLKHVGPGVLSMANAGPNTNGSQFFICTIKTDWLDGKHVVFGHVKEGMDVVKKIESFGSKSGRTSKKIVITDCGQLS
Sequence of Peptidyl-prolyl cis-trans isomerase B (P23284 whole entry): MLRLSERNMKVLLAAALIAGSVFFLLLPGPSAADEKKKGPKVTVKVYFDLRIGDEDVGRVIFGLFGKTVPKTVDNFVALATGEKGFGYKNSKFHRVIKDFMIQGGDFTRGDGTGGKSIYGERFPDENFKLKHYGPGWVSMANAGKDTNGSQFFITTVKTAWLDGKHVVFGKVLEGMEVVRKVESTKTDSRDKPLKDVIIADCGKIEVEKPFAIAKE
Sequence of Peptidyl-prolyl cis-trans isomerase A (P62937 whole entry): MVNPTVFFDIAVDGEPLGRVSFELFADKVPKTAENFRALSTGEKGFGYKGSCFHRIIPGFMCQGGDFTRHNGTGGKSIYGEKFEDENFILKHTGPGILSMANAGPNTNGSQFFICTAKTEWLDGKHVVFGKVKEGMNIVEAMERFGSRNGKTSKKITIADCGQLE
Sequence of Cytochrome P450 3A4 (P08684 whole entry): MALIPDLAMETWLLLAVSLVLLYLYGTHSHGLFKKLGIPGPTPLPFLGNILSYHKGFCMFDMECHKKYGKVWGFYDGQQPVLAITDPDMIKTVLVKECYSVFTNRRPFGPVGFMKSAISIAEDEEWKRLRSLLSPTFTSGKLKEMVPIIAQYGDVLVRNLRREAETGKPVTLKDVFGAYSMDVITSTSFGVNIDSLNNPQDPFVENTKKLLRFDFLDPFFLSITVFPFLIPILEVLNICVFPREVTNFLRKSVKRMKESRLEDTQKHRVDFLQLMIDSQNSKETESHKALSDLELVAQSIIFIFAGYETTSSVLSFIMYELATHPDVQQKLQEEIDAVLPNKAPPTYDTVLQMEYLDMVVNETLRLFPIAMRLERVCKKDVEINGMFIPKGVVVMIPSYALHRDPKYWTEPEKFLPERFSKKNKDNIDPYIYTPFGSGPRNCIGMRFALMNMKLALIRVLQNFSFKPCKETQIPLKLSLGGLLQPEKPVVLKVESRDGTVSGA
Sequence of Cytochrome P450 2D6 (P10635 whole entry): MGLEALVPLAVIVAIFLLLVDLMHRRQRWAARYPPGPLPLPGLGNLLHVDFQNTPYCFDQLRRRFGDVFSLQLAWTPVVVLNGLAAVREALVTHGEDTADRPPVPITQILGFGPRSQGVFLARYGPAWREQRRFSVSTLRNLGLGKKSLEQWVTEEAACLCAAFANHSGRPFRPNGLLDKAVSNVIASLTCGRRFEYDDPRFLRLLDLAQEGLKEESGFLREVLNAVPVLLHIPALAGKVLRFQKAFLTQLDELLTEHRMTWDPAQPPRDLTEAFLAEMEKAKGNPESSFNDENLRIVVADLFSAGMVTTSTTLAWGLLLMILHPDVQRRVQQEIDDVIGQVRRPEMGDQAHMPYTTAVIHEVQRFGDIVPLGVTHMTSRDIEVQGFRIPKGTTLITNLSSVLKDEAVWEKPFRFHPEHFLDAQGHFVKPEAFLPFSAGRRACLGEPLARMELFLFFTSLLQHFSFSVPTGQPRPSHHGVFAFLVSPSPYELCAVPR
Sequence of Cytochrome P450 2C19 (P33261 whole entry): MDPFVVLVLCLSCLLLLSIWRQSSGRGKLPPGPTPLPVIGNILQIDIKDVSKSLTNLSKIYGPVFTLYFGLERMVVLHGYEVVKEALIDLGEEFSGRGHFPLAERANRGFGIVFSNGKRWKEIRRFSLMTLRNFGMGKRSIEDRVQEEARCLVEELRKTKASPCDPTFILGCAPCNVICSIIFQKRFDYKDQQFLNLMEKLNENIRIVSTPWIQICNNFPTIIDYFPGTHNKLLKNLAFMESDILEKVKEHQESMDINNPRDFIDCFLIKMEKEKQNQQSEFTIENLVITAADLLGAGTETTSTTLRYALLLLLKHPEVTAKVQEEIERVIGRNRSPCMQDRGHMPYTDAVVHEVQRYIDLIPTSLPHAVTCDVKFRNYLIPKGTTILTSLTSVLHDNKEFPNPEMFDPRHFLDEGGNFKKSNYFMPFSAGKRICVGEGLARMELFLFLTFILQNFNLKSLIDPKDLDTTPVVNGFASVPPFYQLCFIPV

Row | Kd [1] [nM] | AUC at 72 h [2] [µM·h] | AUC at 72 h [3] [µM·h] | IC50 [4] [nM] | Kd [5] [nM] | IC50 [6] [nM] | IC50 [7] [nM] | Kd [8] [nM] | solubility kinetic [9] [µg/mL] | IC50 [10] [nM] | IC50 [12] [nM] | EC50 [13] [nM] | logD [14] | EC50 [15] [nM] | Compound | IC50 [11] [nM]
1 | 0.9 | 22.1 | 0.9 | > 40000 | 1.2 | > 40000 | 6100 | 1.2 | 1100 (≈ 818 µM) | > 40000 | > 40000 | 40 | 3.9 | 42 | C/C=C/C[C@@H](C)[C@@H](O)[C@H]1C(=O)N[C@@H](CC)C(=O)N(C)[C@H](C)C(=O)N(C)[C@@H]([C@@H](C)CN2CCN(CCOC)CC2)C(=O)N[C@@H](C(C)C)C(=O)N(C)[C@@H](CC(C)C)C(=O)N[C@@H](C)C(=O)N[C@H](C)C(=O)N(C)[C@@H](CC(C)C)C(=O)N(C)[C@@H](CC(C)C)C(=O)N(C)[C@@H](C(C)C)C(=O)N1C | 13200
2 | 1 | 2.19 | 0.4 |  | 1 |  | 800 | 2.2 | < 5 |  |  | 46 | > 6 | 116 | C/C=C/C[C@@H](C)[C@@H](O)[C@H]1C(=O)N[C@@H](CC)C(=O)N(C)[C@H](C)C(=O)N(CC)[C@@H](C(C)C)C(=O)N[C@@H](C(C)C)C(=O)N(C)[C@@H](CC(C)C)C(=O)N[C@@H](C)C(=O)N[C@H](C)C(=O)N(C)[C@@H](CC(C)C)C(=O)N(C)[C@@H](CC(C)C)C(=O)N(C)[C@@H](C(C)C)C(=O)N1C [ALISPORIVIR] | 500
